Experimental findings from ChEMBL document CHEMBL4251718, “Isolation of Imaqobactin, an Amphiphilic Siderophore from the Arctic Marine Bacterium Variovorax Species RKJM285” (J Nat Prod, 2018) are described below.

A short description of data set [1]: Metal chelating activity assessed as V3+-compound complex formation after 1 hr by LC-HRMS analysis. Summed up: (§1)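 500 μg of ligand was dissolved in 1 mL PBS (pH 7.5) and stirred with excess (15 mg) AlCl3, AuCl3 or VCl3 at room temperature for 1 h. Samples went through C18 SPE with a water wash and MeOH elution, were dried, and were redissolved at 500 μg mL−1 in MeOH. Complexes were detected by C18 LC-HRMS using a water/acetonitrile 0.1% formic acid gradient.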

Data set [2] can be described thus: Metal chelating activity assessed as Al3+-compound complex formation after 1 hr by LC-HRMS analysis. Summed up:
as §1

Data set [3] in a line: Metal chelating activity assessed as Au3+-compound complex formation after 1 hr by LC-HRMS analysis. Summed up:
as §1

Data set [4] deals with Vero. In words: Cytotoxicity against African green monkey Vero cells after 24 hrs by alamar blue assay. It counts as cell-based. Conditions: chlorocebus sabaeus. Summed up: (§2)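 Cytotoxicity was measured with Alamar blue. Fluorescence (ex 560/12, em 590 nm) was read at time zero and 4 h after Alamar blue addition, and IC50 values were calculated from these readings. The free ligand and its Fe(III) and Ga(III) complexes were tested.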
(Alamar Blue is a resazurin reagent that responds to reducing activity.)

The subject of data set [5] is Keratinocyte. In words: Cytotoxicity against human epidermal keratinocytes after 24 hrs by alamar blue assay. Summed up: as §2
In data set [6] the test system is Staphylococcus aureus. In words: Antibacterial activity against methicillin-resistant Staphylococcus aureus ATCC 33591 after 22 hrs by microbroth dilution method. As to conditions: ATCC 33591, 22 h. It counts as functional, organism-based. Summed up: (§3)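 CLSI broth microdilution, run in triplicate. OD600 was read at time zero and again after 22 h at 37 °C, and percent growth inhibition was calculated from these readings. The free ligand and its Fe(III) and Ga(III) complexes were tested.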
On the technique in general: Dilution methods test growth across graded concentrations, often in twofold steps.

Data set [7] relates to Enterococcus faecium. In words: Antimicrobial activity against vancomycin-resistant Enterococcus faecium EF379 after 22 hrs by micro broth dilution assay. It counts as functional, organism-based. As to conditions: EF379, 22 h. Summed up:
as §3

For data set [8], the system named is Staphylococcus warneri. The experiment in a line: Antimicrobial activity against Staphylococcus warneri ATCC 17917 after 22 hrs by micro broth dilution assay. As to conditions: ATCC 17917, 22 h. It counts as functional, organism-based. Summed up:
as §3

Data set [9] concerns Proteus vulgaris. The experiment in a line: Antimicrobial activity against Proteus vulgaris ATCC 12454 after 22 hrs by micro broth dilution assay. Conditions: ATCC 12454, 22 h. The format is functional, organism-based. Summed up: as §3

Calls of active or inactive are those of the source. No cut-off for these calls is given here.

The IC50 is the point on the concentration scale where inhibition reaches its midpoint. Consider `CCCCCCCCCCCC(=O)NC(CCCN(O)C=O)C(O)C(C)C(=O)N[C@@H](CO)C(=O)N[C@@H]1CCCN(O)C(=O)CC(C)OC(=O)[C@H]([C@@H](O)C(=O)O)NC(=O)[C@H]([C@@H](C)O)NC1=O` (some centres undefined), for which the outcome in data set [1], in data set [2] and in data set [3] was Active. In addition, the Activity entry in data set [4] and in [5] was “Non-Toxic” each time. Besides, the IC50 stood at 35 µM in [6], 11 µM in [7], 28 µM in data set [8] and 14 µM in [9].
